Molecules are shown by their SMILES. Peptide text beside a SMILES is read from it.

Assay [1] addresses T1, Nociceptin receptor (Homo sapiens, UniProt P41146). Briefly: Efficacy for human ORL1 receptor expressing HEK293 cell membrane. Type of assay: functional, cell-based. A digest of the protocol: (§1)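 Membranes from HEK-293 cells expressing human ORL1 (10 μg) were incubated for 30 min at 24 °C with peptides (0.01 nM to 10 μM) in 20 mM HEPES pH 7.4 with 100 mM NaCl, 10 mM MgCl₂, 1 mM EDTA, 5 μM GDP and 400 pM [³⁵S]GTPγS. Binding was read with WGA-coated SPA beads.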

Assay [2] has as its target T1, Nociceptin receptor. Put plainly: Efficacy for human ORL1 receptor expressing HEK293 cells. The class given is functional, cell-based. A digest of the protocol: as §1
Assay [3] has as its target T1, Nociceptin receptor. Put plainly: Displacement of [3H]NC from human ORL1 receptor expressing HEK293 cell membrane. The class given is cell membranes. On the technique in general: Loss of bound radioactivity is the signal in a displacement assay; it reports binding, not function.

T1 sequence (P41146 whole entry): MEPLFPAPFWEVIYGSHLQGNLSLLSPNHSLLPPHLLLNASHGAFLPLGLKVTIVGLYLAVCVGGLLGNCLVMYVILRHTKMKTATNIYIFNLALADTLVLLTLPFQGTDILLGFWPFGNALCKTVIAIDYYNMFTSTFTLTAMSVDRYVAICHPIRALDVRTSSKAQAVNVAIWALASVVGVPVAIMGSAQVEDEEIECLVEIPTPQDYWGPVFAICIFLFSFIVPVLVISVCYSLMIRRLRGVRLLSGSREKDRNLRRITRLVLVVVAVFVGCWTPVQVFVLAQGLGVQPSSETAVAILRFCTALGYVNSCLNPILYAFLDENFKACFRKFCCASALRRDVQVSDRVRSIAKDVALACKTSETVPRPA

As for `C[C@H](NC(=O)[C@H](CO)NC(=O)[C@H](CCCCN)NC(=O)[C@H](CCCN=C(N)N)NC(=O)[C@H](C)NC(=O)[C@H](CS)NC(=O)[C@@H](NC(=O)[C@H](Cc1ccccc1)NC(=O)CNC(=O)CNC(=O)[C@H](Cc1ccccc1)NC(=O)[C@@H](N)CS)[C@@H](C)O)C(=O)N[C@@H](CCCN=C(N)N)C(=O)N[C@@H](CCCCN)C(N)=O` (H-CFGGFTCARKSARK-NH2), the Emax (usually the greatest response seen or fitted, relative to the assay's reference) on Nociceptin receptor [1] was found to be 12%.
Compound `C[C@H](NC(=O)CNC(=O)[C@@H](NC(=O)[C@H](Cc1ccccc1)NC(=O)CNC(=O)CNC(=O)[C@H](Cc1ccccc1)NC(=O)[C@@H](N)CS)[C@@H](C)O)C(=O)N[C@@H](CCCN=C(N)N)C(=O)N[C@@H](CCCCN)C(=O)N[C@@H](CS)C(=O)N[C@@H](C)C(=O)N[C@@H](CCCN=C(N)N)C(=O)N[C@@H](CCCCN)C(N)=O` (H-CFGGFTGARKCARK-NH2) returned an Emax at Nociceptin receptor [1] of 59%.
`C[C@H](NC(=O)CNC(=O)[C@@H](NC(=O)[C@H](Cc1ccccc1)NC(=O)CNC(=O)CNC(=O)[C@H](Cc1ccccc1)NC(=O)[C@@H](N)CS)[C@@H](C)O)C(=O)N[C@@H](CCCNC(=N)N)C(=O)N[C@@H](CCCCN)C(=O)N[C@@H](CO)C(=O)N[C@@H](CS)C(=O)N[C@@H](CCCNC(=N)N)C(=O)N[C@@H](CCCCN)C(N)=O` (H-CFGGFTGARKSCRK-NH2): the midpoint of the response on Nociceptin receptor [2] (hek293), the EC50, lay at 286 nM. For the same compound, the IC50 (usually the concentration that inhibits the measured activity by half) at Nociceptin receptor [3] (hek293) was found to be 1290 nM.
In the same order, the values of `C[C@H](NC(=O)[C@H](CO)NC(=O)[C@H](CCCCN)NC(=O)[C@H](CCCNC(=N)N)NC(=O)[C@H](CS)NC(=O)CNC(=O)[C@@H](NC(=O)[C@H](Cc1ccccc1)NC(=O)CNC(=O)CNC(=O)[C@H](Cc1ccccc1)NC(=O)[C@@H](N)CS)[C@@H](C)O)C(=O)N[C@@H](CCCNC(=N)N)C(=O)N[C@@H](CCCCN)C(N)=O` (H-CFGGFTGCRKSARK-NH2) are more than 10000 nM and 2710 nM.
Regarding `C[C@H](NC(=O)CNC(=O)[C@@H](NC(=O)[C@H](Cc1ccccc1)NC(=O)CNC(=O)CNC(=O)[C@@H](N)Cc1ccccc1)[C@@H](C)O)C(=O)N[C@@H](CCCNC(=N)N)C(=O)N[C@@H](CCCCN)C(=O)N[C@@H](CS)C(=O)N[C@@H](C)C(=O)N[C@@H](CCCNC(=N)N)C(=O)N[C@@H](CCCCN)C(=O)N[C@@H](CS)C(N)=O` (H-FGGFTGARKCARKC-NH2), a half-maximal response on Nociceptin receptor [2] (EC50) required 3.9 nM. On Nociceptin receptor [3], this compound came in with an IC50 of 0.471 nM.
Consider `C[C@H](NC(=O)CNC(=O)[C@@H](NC(=O)[C@H](Cc1ccccc1)NC(=O)CNC(=O)CNC(=O)[C@@H](N)Cc1ccccc1)[C@@H](C)O)C(=O)N[C@@H](CCCN=C(N)N)C(=O)N[C@@H](CCCCN)C(=O)N[C@@H](CS)C(=O)N[C@@H](C)C(=O)N[C@@H](CCCN=C(N)N)C(=O)N[C@@H](CCCCN)C(=O)N[C@@H](CS)C(N)=O` (H-FGGFTGARKCARKC-NH2), for which the Emax on Nociceptin receptor [1] was 105%.
Consider `C[C@H](NC(=O)[C@H](CO)NC(=O)[C@H](CCCCN)NC(=O)[C@H](CCCNC(=N)N)NC(=O)[C@H](CS)NC(=O)CNC(=O)[C@@H](NC(=O)[C@H](Cc1ccccc1)NC(=O)CNC(=O)CNC(=O)[C@@H](N)Cc1ccccc1)[C@@H](C)O)C(=O)N[C@@H](CCCNC(=N)N)C(=O)N[C@@H](CCCCN)C(=O)N[C@@H](CS)C(N)=O` (H-FGGFTGCRKSARKC-NH2), for which, at Nociceptin receptor [2], it took 22.3 nM to reach a half-maximal effect (EC50). Besides, on Nociceptin receptor [3], the IC50 stood at 37.2 nM.
On to `C[C@H](NC(=O)[C@H](CO)NC(=O)[C@H](CCCCN)NC(=O)[C@H](CCCN=C(N)N)NC(=O)[C@H](CS)NC(=O)CNC(=O)[C@@H](NC(=O)[C@H](Cc1ccccc1)NC(=O)CNC(=O)CNC(=O)[C@@H](N)Cc1ccccc1)[C@@H](C)O)C(=O)N[C@@H](CCCN=C(N)N)C(=O)N[C@@H](CCCCN)C(=O)N[C@@H](CS)C(N)=O` (H-FGGFTGCRKSARKC-NH2), for which the Emax on Nociceptin receptor [1] is 101%.
The same measure, in the same setting: the figure for `C[C@H](NC(=O)[C@H](CO)NC(=O)[C@H](CCCCN)NC(=O)[C@H](CCCN=C(N)N)NC(=O)[C@H](C)NC(=O)[C@@H]1CSSC[C@H](N)C(=O)N[C@@H](Cc2ccccc2)C(=O)NCC(=O)NCC(=O)N[C@@H](Cc2ccccc2)C(=O)N[C@@H]([C@@H](C)O)C(=O)N1)C(=O)N[C@@H](CCCN=C(N)N)C(=O)N[C@@H](CCCCN)C(N)=O` (HELM PEPTIDE1{C.F.G.G.F.T.C.A.R.K.S.A.R.K.[am]}$PEPTIDE1,PEPTIDE1,1:R3-7:R3$$$V2.0) is 18%; for `C[C@@H]1NC(=O)CNC(=O)[C@H]([C@@H](C)O)NC(=O)[C@H](Cc2ccccc2)NC(=O)CNC(=O)CNC(=O)[C@H](Cc2ccccc2)NC(=O)[C@@H](N)CSSC[C@@H](C(=O)N[C@@H](C)C(=O)N[C@@H](CCCN=C(N)N)C(=O)N[C@@H](CCCCN)C(N)=O)NC(=O)[C@H](CCCCN)NC(=O)[C@H](CCCN=C(N)N)NC1=O` (HELM PEPTIDE1{C.F.G.G.F.T.G.A.R.K.C.A.R.K.[am]}$PEPTIDE1,PEPTIDE1,1:R3-11:R3$$$V2.0) it is 81%.
Consider `C[C@@H]1NC(=O)CNC(=O)[C@H]([C@@H](C)O)NC(=O)[C@H](Cc2ccccc2)NC(=O)CNC(=O)CNC(=O)[C@H](Cc2ccccc2)NC(=O)[C@@H](N)CSSC[C@@H](C(=O)N[C@@H](CCCNC(=N)N)C(=O)N[C@@H](CCCCN)C(N)=O)NC(=O)[C@H](CO)NC(=O)[C@H](CCCCN)NC(=O)[C@H](CCCNC(=N)N)NC1=O` (HELM PEPTIDE1{C.F.G.G.F.T.G.A.R.K.S.C.R.K.[am]}$PEPTIDE1,PEPTIDE1,1:R3-12:R3$$$V2.0), for which the EC50 (usually the concentration giving half of the maximal effect) at Nociceptin receptor [2] was 439 nM. The IC50 on Nociceptin receptor [3] was found to be 387 nM.
Taken in the same sequence, the figures for `C[C@H](NC(=O)[C@H](CO)NC(=O)[C@H](CCCCN)NC(=O)[C@H](CCCNC(=N)N)NC(=O)[C@@H]1CSSC[C@H](N)C(=O)N[C@@H](Cc2ccccc2)C(=O)NCC(=O)NCC(=O)N[C@@H](Cc2ccccc2)C(=O)N[C@@H]([C@@H](C)O)C(=O)NCC(=O)N1)C(=O)N[C@@H](CCCNC(=N)N)C(=O)N[C@@H](CCCCN)C(N)=O` (HELM PEPTIDE1{C.F.G.G.F.T.G.C.R.K.S.A.R.K.[am]}$PEPTIDE1,PEPTIDE1,1:R3-8:R3$$$V2.0) were more than 10000 nM and 874 nM.
In the same order, the values of `C[C@H](NC(=O)CNC(=O)[C@@H](NC(=O)[C@H](Cc1ccccc1)NC(=O)CNC(=O)CNC(=O)[C@@H](N)Cc1ccccc1)[C@@H](C)O)C(=O)N[C@@H](CCCNC(=N)N)C(=O)N[C@@H](CCCCN)C(=O)N[C@H]1CSSC[C@@H](C(N)=O)NC(=O)[C@H](CCCCN)NC(=O)[C@H](CCCNC(=N)N)NC(=O)[C@H](C)NC1=O` (HELM PEPTIDE1{F.G.G.F.T.G.A.R.K.C.A.R.K.C.[am]}$PEPTIDE1,PEPTIDE1,10:R3-14:R3$$$V2.0) are 4.37 nM and 0.122 nM.
For the compound `C[C@H](NC(=O)CNC(=O)[C@@H](NC(=O)[C@H](Cc1ccccc1)NC(=O)CNC(=O)CNC(=O)[C@@H](N)Cc1ccccc1)[C@@H](C)O)C(=O)N[C@@H](CCCN=C(N)N)C(=O)N[C@@H](CCCCN)C(=O)N[C@H]1CSSC[C@@H](C(N)=O)NC(=O)[C@H](CCCCN)NC(=O)[C@H](CCCN=C(N)N)NC(=O)[C@H](C)NC1=O` (HELM PEPTIDE1{F.G.G.F.T.G.A.R.K.C.A.R.K.C.[am]}$PEPTIDE1,PEPTIDE1,10:R3-14:R3$$$V2.0), the Emax at Nociceptin receptor [1] came to 99%.
In turn, `C[C@@H]1NC(=O)[C@H](CO)NC(=O)[C@H](CCCCN)NC(=O)[C@H](CCCN=C(N)N)NC(=O)[C@@H](NC(=O)CNC(=O)[C@@H](NC(=O)[C@H](Cc2ccccc2)NC(=O)CNC(=O)CNC(=O)[C@@H](N)Cc2ccccc2)[C@@H](C)O)CSSC[C@@H](C(N)=O)NC(=O)[C@H](CCCCN)NC(=O)[C@H](CCCN=C(N)N)NC1=O` (HELM PEPTIDE1{F.G.G.F.T.G.C.R.K.S.A.R.K.C.[am]}$PEPTIDE1,PEPTIDE1,7:R3-14:R3$$$V2.0) had an Emax on Nociceptin receptor [1] of 95%.

The values above are taken from ChEMBL document CHEMBL1134636, “Structure-activity studies on nociceptin analogues: ORL1 receptor binding and biological activity of cyclic disulfide-containing analogues of nociceptin peptides” (J Med Chem, 2001).
